Screening results: PubChem BioAssay, several laboratories
PglD inh – inhibitors of Campylobacter jejuni PglD acetyltransferase; inhibition, % at 12.5 µM; actives 0.098% (n = 360,000); purified PglD enzyme, DTNB colorimetric CoA detection; AID 602405; in the data active = inhibition above about 16%, passing the limit was not always enough
Cneo AK release – causes C. neoformans cell lysis | lysis activity, % at 15 µM | actives 0.2% (n = 360,000) | adenylate kinase release luminescence, 4 h; normalised: neutral wells 0, clomiphene wells 100;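 active = mean lysis activity across replicates of at least 80%, whatever share of replicates individually reach that level; inactive = mean lysis activity below 80%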
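Assay system: C. neoformans cells. Amount: yeast cell density of 5 × 10^6 cells/mL. Technique: AK luminescence. Buffer or medium: YPD. Times: static 4 h at 37 °C with compound, 1 h detection. Dosing: single-point compound dose. Read-out: lysis from increased AK signal.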
Ecoli rRNA inh – selective bacterial rRNA inhibition in E. coli | E. coli WT GFP vs humanized-ribosome RFP mutants, fluorescence, 24 h; stronger effect = lower value; DMSO median 0, no signal -100 | GFP signal change (wild-type ribosome), % (no concentration beside the values) | actives 1.6% (n = 350,000) | AID 720706;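 active = significant combined selectivity score with lowered wild-type GFP, culture density cut under 30%, mutant RFP and density less affected; inactive = any of these conditions unmet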
Mot1-301 SUMO – inhibitors of SUMOylation pathway: yeast Mot1-301 growth rescue; actives 1% (n = 320,000); growth rescue, % at 18.8 µM; S. cerevisiae Mot1-301 growth rescue, ATP luminescence, 38.5C; percent above DMSO median, 100 means doubled; AID 2716;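 active = every valid replicate shows activation above 250% relative to neutral control wells; inactive = the rest, any valid replicate at or below 250%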
CR mimetic SO – lowers age-related superoxide in aged yeast cells | S. cerevisiae aged cells, superoxide DHE fluorescence; stronger effect = lower value | superoxide response (% of plate mean), % at 10 µM | actives 0.18% (n = 330,000) | AID 2690;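 active = superoxide response under a set limit, about three screen SD below normal, cut at about 65% in these data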;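 note: yeast aged for seven days with compound at 30 °C before DHE staining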
Hits are given with their value. An excerpt weighted towards active compounds, which were near 2.2% of everything screened.

For O=C(Oc1cccc(OC(=O)c2ccco2)c1)c1ccco1 the results were PglD inh inactive, Cneo AK release inactive, Ecoli rRNA inh -23, Mot1-301 SUMO inactive and CR mimetic SO inactive.
Screening Cc1ccc(NS(=O)(=O)c2ccc(NC(=O)C3CC3)cc2)cc1C returned PglD inh inactive, Cneo AK release inactive and Ecoli rRNA inh -24.
Screening CN1c2ccc(Br)cc2[C@H]2[C@H](CCN2C(=O)C2CCCC2)[C@@H]1CO returned Ecoli rRNA inh inactive.
Screening O=C(OCc1nc2ccccc2s1)c1ccccc1O returned Ecoli rRNA inh inactive, Mot1-301 SUMO inactive and CR mimetic SO inactive.
Screening COc1ccc(NC(=O)CN2CCN(c3ccccc3C)CC2)cc1 returned PglD inh inactive, Cneo AK release inactive, Ecoli rRNA inh -31, Mot1-301 SUMO inactive and CR mimetic SO inactive.
COc1ccc2c3c(n(C)c2c1)[C@H](CO)N(C(=O)Nc1cccc(F)c1)CC31CCN(C)CC1 was read as Ecoli rRNA inh inactive.
Screening CN(C)CC(=O)Nc1ccc2c(c1)[C@H]1C[C@H](CC(=O)NCCc3ccccc3)O[C@H](CO)[C@H]1O2 returned PglD inh inactive, Cneo AK release inactive and Ecoli rRNA inh inactive.
For O=C1N/C(=C\c2ccccc2)c2ccccc21 the results were PglD inh inactive, Cneo AK release inactive, Mot1-301 SUMO inactive and CR mimetic SO inactive.
For O=C(c1ccc(Br)cc1)N1CCN(c2ncccn2)CC1 the results were PglD inh inactive, Cneo AK release inactive, Ecoli rRNA inh inactive, Mot1-301 SUMO inactive and CR mimetic SO inactive.
c1ccc(CSc2nnc(Cc3ccccc3)o2)cc1 was read as Ecoli rRNA inh -31, Mot1-301 SUMO inactive and CR mimetic SO inactive.
For Cc1cc(CNC(=O)COc2ccc(C)c(C)c2)c2ccccc2n1 the results were PglD inh inactive, Cneo AK release inactive, Ecoli rRNA inh -24.9, Mot1-301 SUMO inactive and CR mimetic SO inactive.
COc1ccc(NC(=O)CN2CCN(S(=O)(=O)c3ccc(C(C)C)cc3)CC2)cc1OC was read as PglD inh inactive, Cneo AK release 130.5, Mot1-301 SUMO inactive and CR mimetic SO inactive.
O=c1c(Cc2ccccc2)c(O)c2cccc3c4c(n1c23)CCCC4 was read as PglD inh inactive, Cneo AK release inactive, Ecoli rRNA inh -19, Mot1-301 SUMO inactive and CR mimetic SO inactive.
For CO[C@@H]1CN(C)C(=O)c2cc(NC(=O)c3ccccc3F)ccc2OC[C@H](C)N(C)C[C@H]1C the results were PglD inh inactive, Cneo AK release inactive and Ecoli rRNA inh inactive.
`CN1CCCCN2[C@@H](CO)[C@H](c3ccc(-c4ccc(F)cc4)cc3)[C@@H]2C1` gave PglD inh inactive, Cneo AK release inactive and Ecoli rRNA inh inactive.
Cc1cc(C)cc(NC(=S)N(Cc2cccc(Br)c2)CC2CCC(C(=O)O)CC2)c1 (stereo not given) was read as PglD inh inactive, Cneo AK release inactive, Ecoli rRNA inh inactive and CR mimetic SO inactive.
For O=C(c1cnccn1)N1CC(=O)N2[C@@H](CO)[C@@H](c3ccc(C#CCc4ccccc4)cc3)[C@@H]2C1 the results were Ecoli rRNA inh inactive.
O=C(N/N=C/c1ccccn1)c1cc(-c2cccc3ccccc23)n[nH]1 was read as Ecoli rRNA inh inactive, Mot1-301 SUMO inactive and CR mimetic SO inactive.
Screening Cc1cccc(NC(=O)CN2C(=O)NC(C)(c3ccc4c(c3)OCO4)C2=O)c1 (stereo not given) returned PglD inh inactive, Cneo AK release inactive, Mot1-301 SUMO inactive and CR mimetic SO inactive.
Screening COC(=O)C(CC(C)C)NC(=O)C(N)Cc1ccccc1 (stereo not given) returned PglD inh inactive, Cneo AK release inactive, Mot1-301 SUMO inactive and CR mimetic SO inactive.
